Test results taken from ChEMBL document CHEMBL4007497, “Development of Potent and Selective Antagonists for the UTP-Activated P2Y4 Receptor” (J Med Chem, 2017).
Active and inactive are the calls of the source. No cut-off for these calls is given here.

Tests used:
P2Y purinoceptor 4 [1] = biological target: T1, P2Y purinoceptor 4 (Homo sapiens, UniProt P51582); experiment: Antagonist activity at human P2Y4 receptor transfected in human 1321N1 cells assessed as inhibition of UTP-activated intracellular calcium mobilization preincubated for 30 mins followed by UTP addition by fluo-4-dye based fluorescence assay; type: functional, cell-based
T1 sequence (P51582 whole entry): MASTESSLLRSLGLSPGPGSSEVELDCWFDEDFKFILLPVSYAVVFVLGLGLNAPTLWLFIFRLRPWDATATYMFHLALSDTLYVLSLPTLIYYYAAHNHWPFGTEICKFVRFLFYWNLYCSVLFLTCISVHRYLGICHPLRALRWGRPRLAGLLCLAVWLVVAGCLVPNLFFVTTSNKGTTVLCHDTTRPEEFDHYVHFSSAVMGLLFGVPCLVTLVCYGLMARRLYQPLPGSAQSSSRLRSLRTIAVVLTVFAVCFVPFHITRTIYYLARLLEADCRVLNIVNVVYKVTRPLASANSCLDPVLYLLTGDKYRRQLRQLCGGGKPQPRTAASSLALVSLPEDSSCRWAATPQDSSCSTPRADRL
How it was run: (§1)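 1321N1 astrocytoma cells stably expressing the human P2Y subtype, grown in DMEM with 10 % FCS and 200 μg/mL G418 at 37 °C. Plated 50,000 cells/well about 24 h before testing. Cells loaded with fluo-4 AM for 1 h, then placed in HBSS and preincubated 30 min with compound. Agonist was injected at about EC80: ADP 500 nM (P2Y1), UTP 500 nM (P2Y2, P2Y4), UDP 750 nM (P2Y6). Fluorescence read at ex 488/em 525 nm. At least three independent experiments in duplicate. IC50 obtained by nonlinear regression.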

P2Y purinoceptor 1 = P2Y purinoceptor 1 (Homo sapiens, UniProt P47900); experiment: Antagonist activity at human P2Y1 receptor transfected in human 1321N1 cells assessed as inhibition of ADP-activated intracellular calcium mobilization preincubated for 30 mins followed by ADP addition by fluo-4-dye based fluorescence assay; type: functional, cell-based; how it was run: as §1
Sequence of P2Y purinoceptor 1 (P47900 whole entry): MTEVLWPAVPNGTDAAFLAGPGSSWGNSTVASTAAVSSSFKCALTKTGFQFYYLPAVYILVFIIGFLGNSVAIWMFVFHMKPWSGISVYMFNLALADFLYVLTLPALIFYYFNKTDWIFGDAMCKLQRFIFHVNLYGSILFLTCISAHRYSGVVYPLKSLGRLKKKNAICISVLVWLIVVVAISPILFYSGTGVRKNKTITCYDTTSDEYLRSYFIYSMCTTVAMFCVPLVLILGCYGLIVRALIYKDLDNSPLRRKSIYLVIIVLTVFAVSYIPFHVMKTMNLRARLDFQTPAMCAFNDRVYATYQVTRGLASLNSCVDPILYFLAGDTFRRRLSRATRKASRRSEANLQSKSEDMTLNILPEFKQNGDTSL

P2Y purinoceptor 2 = P2Y purinoceptor 2 (Homo sapiens, UniProt P41231); experiment: Antagonist activity at human P2Y2 receptor transfected in human 1321N1 cells assessed as inhibition of UTP-activated intracellular calcium mobilization preincubated for 30 mins followed by UTP addition by fluo-4-dye based fluorescence assay; type: functional, cell-based; how it was run: as §1
Sequence of P2Y purinoceptor 2 (P41231 whole entry): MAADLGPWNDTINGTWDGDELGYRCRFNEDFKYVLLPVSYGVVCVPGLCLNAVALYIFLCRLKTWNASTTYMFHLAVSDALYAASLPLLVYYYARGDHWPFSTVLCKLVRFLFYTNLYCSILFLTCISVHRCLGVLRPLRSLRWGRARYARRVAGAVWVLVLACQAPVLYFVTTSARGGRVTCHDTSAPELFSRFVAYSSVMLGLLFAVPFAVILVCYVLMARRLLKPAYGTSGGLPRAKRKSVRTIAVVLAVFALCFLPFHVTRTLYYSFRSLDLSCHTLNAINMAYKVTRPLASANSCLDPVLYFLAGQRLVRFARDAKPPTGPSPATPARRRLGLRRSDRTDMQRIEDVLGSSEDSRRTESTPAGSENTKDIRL

P2Y purinoceptor 6 = P2Y purinoceptor 6 (Homo sapiens, UniProt Q15077); experiment: Antagonist activity at human P2Y6 receptor transfected in human 1321N1 cells assessed as inhibition of UDP-activated intracellular calcium mobilization preincubated for 30 mins followed by UDP addition by fluo-4-dye based fluorescence assay; type: functional, cell-based; how it was run: as §1
Sequence of P2Y purinoceptor 6 (Q15077 whole entry): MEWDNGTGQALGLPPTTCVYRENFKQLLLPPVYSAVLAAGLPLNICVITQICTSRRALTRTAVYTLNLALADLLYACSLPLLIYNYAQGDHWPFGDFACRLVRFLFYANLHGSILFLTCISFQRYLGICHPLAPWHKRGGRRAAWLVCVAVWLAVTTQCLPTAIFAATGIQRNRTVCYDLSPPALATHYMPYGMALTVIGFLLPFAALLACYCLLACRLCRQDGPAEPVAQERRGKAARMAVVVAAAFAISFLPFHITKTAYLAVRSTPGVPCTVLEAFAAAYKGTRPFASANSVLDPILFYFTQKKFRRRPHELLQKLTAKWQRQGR

P2Y purinoceptor 12 [2] = biological target: T2, P2Y purinoceptor 12 (Homo sapiens, UniProt Q9H244); experiment: Antagonist activity at human P2Y12 receptor expressed in CHO cells assessed as inhibition of 2-MeSADP-induced beta-arrestin translocation preincubated for 30 mins followed by 2-MeSADP addition measured after 90 mins by luminescence-based topcount method; type: cell-based
T2 sequence (Q9H244 whole entry): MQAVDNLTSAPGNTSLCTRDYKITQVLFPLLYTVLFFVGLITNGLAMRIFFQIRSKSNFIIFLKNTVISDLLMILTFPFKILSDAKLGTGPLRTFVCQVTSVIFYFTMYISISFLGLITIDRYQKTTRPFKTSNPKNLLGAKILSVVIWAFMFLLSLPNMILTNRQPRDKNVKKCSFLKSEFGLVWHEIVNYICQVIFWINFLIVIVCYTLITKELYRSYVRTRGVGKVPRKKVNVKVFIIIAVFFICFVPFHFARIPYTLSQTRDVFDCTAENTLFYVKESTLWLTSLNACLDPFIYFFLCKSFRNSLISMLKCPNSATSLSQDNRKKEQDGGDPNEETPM

P2Y purinoceptor 4 [3] = biological target: T1, P2Y purinoceptor 4; experiment: Non-competitive antagonist activity at human P2Y4 receptor transfected in human 1321N1 cells assessed as inhibition of UTP-activated intracellular calcium mobilization at 15 uM preincubated for 30 mins followed by UTP addition by fluo-4-dye based fluorescence assay; type: functional, cell-based
How it was run: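 Fluo-4-loaded 1321N1 cells stably expressing human P2Y4 were preincubated 30 min with fixed antagonist concentrations up to 15 μM in HBSS. Full UTP concentration-response curves were then recorded by injecting UTP and reading fluorescence immediately (ex 488/em 525 nm). The mode of antagonism was judged from depression of the maximum versus rightward shift. EC50 values were compared by unpaired t-test.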

P2Y purinoceptor 12 [4] = biological target: T2, P2Y purinoceptor 12; experiment: Competitive antagonist activity at human P2Y12 receptor expressed in CHO cells assessed as forskolin/ 2-methylthio-ADP-induced cAMP production preincubated for 10 mins followed 2-methylthio-ADP addition measured after 3.5 hrs by luciferase reporter gene assay; type: functional, cell-based; conditions: read-out: pA2 (converted)

IC50 (P2Y purinoceptor 4 [1]) | IC50 (P2Y purinoceptor 1) | IC50 (P2Y purinoceptor 2) | IC50 (P2Y purinoceptor 6) | IC50 (P2Y purinoceptor 12 [2]) | inhibition (P2Y purinoceptor 4 [3]) | Kb (P2Y purinoceptor 12 [4]) | SMILES
233 nM | 5.48 µM | 8.54 µM | 12.5 µM | 2410 nM | Active |  | Cc1ccc(Sc2ccc(Nc3cc(S(=O)(=O)O)c(N)c4c3C(=O)c3ccccc3C4=O)cc2)c(C)c1
 |  |  |  |  |  | 0.158 nM | Nc1c(S(=O)(=O)O)cc(Nc2ccc(Nc3ccccc3)c(S(=O)(=O)O)c2)c2c1C(=O)c1ccccc1C2=O
